According to the EternaBench riboswitch data:

How the values were obtained:
MS2 coat protein [1] = assay: apparent Kd, MS2 coat protein; higher = weaker binding; RNA-MaP array; tryptophan 2.4 mM where present
In short: (§1)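 Designs on Illumina sequencing-chip clusters, transcribed by stalled E. coli RNA polymerase, were exposed to SNAP-549-labelled MS2 coat protein in doubling steps from 0.7 or 1.5 nM up to 3 µM, without and then with constant ligand. The buffer held 100 mM Tris-HCl pH 7.5, 80 mM KCl, 4 mM MgCl2, BSA, DTT, yeast tRNA and Tween-20. Apparent Kd values are medians of filtered per-cluster binding-curve fits to green signal normalised to red-channel RNA signal and control-cluster median Fmax.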

MS2 coat protein [2] = assay: apparent Kd, MS2 coat protein; higher = weaker binding; RNA-MaP array; theophylline 2 mM where present
In short: as §1

[3] = designed as: OFF switch for tryptophan, no ligand
[4] = ligand present: tryptophan, designed as: OFF switch for tryptophan
[5] = designed as: OFF switch for theophylline, no ligand
[6] = ligand present: theophylline, designed as: OFF switch for theophylline
[7] = designed as: ON switch for theophylline, no ligand
[8] = ligand present: theophylline, designed as: ON switch for theophylline

Sequence	apparent Kd (MS2 coat protein [2]; [5])	apparent Kd (MS2 coat protein [2]; [6])	apparent Kd (MS2 coat protein [2]; [7])	apparent Kd (MS2 coat protein [2]; [8])	also measured
GCCGCUGCCGCGAUAUGUAUGGGUGUGUAACGAGGACCGGUACGGCCGCCACUCGCGAUCGCACAUGAGGAUCACCCAUGUGUCC	–	–	–	–	apparent Kd (MS2 coat protein [1]; [3]): 53.7 nM; apparent Kd (MS2 coat protein [1]; [4]): 78.5 nM
AUAAUAUAGACGGCCGCCACUAUAAACAUGAGGAACAUGAGGAUCACCCAUGUAUGAGGAUCACCUAGGACCGGGUCAUAUAUUA	–	–	–	–	apparent Kd (MS2 coat protein [1]; [3]): 55.8 nM; apparent Kd (MS2 coat protein [1]; [4]): 42 nM
CUCAUCCACGCGGCCGCCACUAUAUUGUGGUGCGAAUGUGUCGUAAUACAUGAGGAUCACCCAUGUAGGACCGGGCGUGGAUGAG	–	–	–	–	apparent Kd (MS2 coat protein [1]; [3]): 12.6 nM; apparent Kd (MS2 coat protein [1]; [4]): 54.8 nM
UUUAUAUAGACGGCCGCCACUGGAAUUAAUACAUGAGGAUCACCCAUGUAUAGAGAAUAAUAAUACAGGACCGGGUCUUCAUGAU	–	–	–	–	apparent Kd (MS2 coat protein [1]; designed as: ON switch for tryptophan, no ligand): 29.4 nM; apparent Kd (MS2 coat protein [1]; ligand present: tryptophan, designed as: ON switch for tryptophan): 12 nM
UACAUGAGGAUCACCCAUGUAUGAAUAGAUACCAGAUAAAAUAAGGUCCCUUGGCAGCUAGUGAAUCGAGGGUGGGUAUCAUGAU	10.4 nM	10.8 nM	–	–	–
AGCAUGUUAUCAGAUACCAGACAUCUUUUUUUACGUAUUACAUGAGGAUCACCCAUGUUGGUCCCUUGGCAGCUGAAAUAUUUCA	–	–	203 nM	31.9 nM	–
UGAUCCUACAGAGAUACCAGUGCCACUGAGUGACCAGACACAUGAGGAUCACCCAUGUAACACCCUUGGCAGCUCAACUAAAGGG	–	–	22.2 nM	80.3 nM	–
GGGCCCGUAAGCAGGCCCACAGCGGGUGAUACCAGCAAUAAAACUUGCCCUUGGCAGCACACAGCUACAUGAGGAUCACCCAUGU	–	–	36.5 nM	63.5 nM	–
AUACCUAAUGUUACAUUUACCUUAUCAGAUACCAGACUUUACGUUGUCCCUUGGCAGCUGUAUCACAUGAGGAUCACCCAUGUUG	–	–	16 nM	15.7 nM	–
AUUAAUUGUCGUGAUACCAGACUUACAUGAGGAUCACCCAUGUUACUUAAGAUUUUUGUUGUCCCUUGGCAGCACUUUUUAAUUA	24.1 nM	18.9 nM	–	–	–
UGUAUGUGAUUUGAUACCAGUUCUGCUGGUAAAACAUGAGGAUCACCCAUGUUACUUUGGGACCCUUGGCAGCAAAUCGCAUACU	–	–	201 nM	13.9 nM	–
AAAAUAAAUAAAACGCGUAACAUGAAGGAUACCAGCCAGAAAACUGGCCCUUGGCAGCCUCUACAUGAGGAUCACCCAUGUCGCG	–	–	331 nM	29.6 nM	–
AUCGUACCUGAUGAUACCAGCAUGUGAUCAUAACAUGAGGAUCACCCAUGUAAUCAGUGAUGCCCUUGGCAGCAUGAUCGGUACA	–	–	57.3 nM	26.3 nM	–
GUUACAUGGCAAGCAUGUAUAUGGAUAGAUACCAGUUGAUAUUAAGACCCUUGGCAGCUGAGUACAUGAGGAUCACCCAUGUAAG	42.5 nM	90.8 nM	–	–	–
AUAUGAAAGAGUGAUACCAGACUACAUGAGGAUCACCCAUGUGACAUUUAAAUAUCAUUUGUCCCUUGGCAGCACAUUAAGUACA	38.8 nM	44.9 nM	–	–	–
GCACUACAUGAGGAUCACCCAUGUGCAGAUACCAGAGGUGUAUGCCUCCCUUGGCAGCUGCGUCGCUCUGGAAACUUAUUGGUUU	–	–	18.4 nM	22.7 nM	–
GCACGACAUGAGGAUCACCCAUGUGCAGAUACCAGUAAUGUAUGUUACCCUUGGCAGCUGAGUAGGUCUGGAGGGCUAUAGGUAA	–	–	13.3 nM	17.1 nM	–
AAACGUUGCUGCGAUACCAGACAUGAGGAUCACCCAUGUACCAAGGUACGAAAAUAACAUGUCCCUUGGCAGCGCAGCAACGAAA	13.2 nM	336 nM	–	–	–
UAUAUAUUGAUGGAUACCAGCAGAGAAAACGUUUAUCCUAACAUGAGGAUCACCCAUGUAUGCCCUUGGCAGCUGUUGAUAUAUA	22.2 nM	32.6 nM	–	–	–
AGUGUUAUAACUGAUACCAGACUUUUGCUUAUACAUGAGGAUCACCCAUGUAAAAUGGUUGUCCCUUGGCAGCAGAAAAUACACA	–	–	84 nM	20.4 nM	–
AUCUUGUACCGUAAUACUUUACGUUGGGAUACCAGCAUGGACCCAUGCCCUUGGCAGCUUUACAUGAGGAUCACCCAUGUUGUAG	–	–	36.6 nM	32.5 nM	–
UUAUUUAUAAAUGAUACCAGCCGAUUGGCCGCAAAUCCUAACAUGAGGAUCACCCAUGUCGGCCCUUGGCAGCAUUUAUGGGUUU	76.7 nM	722 nM	–	–	–
AAACAUGACAUGGAUACCAGACACAUGAGGAUCACCCAUGUUGAGGAUCACCCAUGUCCCGUCCCUUGGCAGCCAGCAUGAGGAU	9.49 nM	10.2 nM	–	–	–
AUCGUACCUGAGGAUACCAGCAUGUGAUCAUAACAUGAGGAUCACCCAUGUAAUCAGUGAUGCCCUUGGCAGCUUGGUCGAUACA	–	–	54.2 nM	34.9 nM	–
GCACUACAUGAGGAUCACCCAUGUGCAGAUACCAGAGGUGUAUGCCUCCCUUGGCAGCUGCGUCGCUCUGGCAGCUUGUGGGUUG	–	–	100 nM	153 nM	–
GGUGGGACUUGUGAUACCAGCCUAAUUCUAAACGAAUUGCACAUGAGGAUCACCCAUGUCGGCCCUUGGCAGCAUGAGUAUUUAU	–	–	114 nM	36.8 nM	–

Sequence	apparent Kd (MS2 coat protein [2]; [5])	apparent Kd (MS2 coat protein [2]; [6])	apparent Kd (MS2 coat protein [2]; [7])	apparent Kd (MS2 coat protein [2]; [8])	also measured
UUAAGAGGCUAUCCACUUUGAUUUUGUGAUACCAGAAUAAUUUUAUUCCCUUGGCAGCAUGACAUGAGGAUCACCCAUGUGUCUU	–	–	37.4 nM	72.4 nM	–
AAGGUAUCACAGACAUGGGUGUACUGUGAUACCAGCUAGGAAACUAGCCCUUGGCAGCACAUGAGGAUCACCCAUGUAAGAAUAA	47.4 nM	141 nM	–	–	–
AAUAACAUGAGGAUCACCCAUGUAAAAGAUACCAGAUGCAUGAUGAUCCCUUGGCAGCUUAACGCUGAUUGAUUACAAUCAGCGA	–	–	28.6 nM	87 nM	–
AAAACACAUGAGGAUCACCCAUGUCGUGAUACCAGUCAACAUGAGGACCCUUGGCAGCAUAAAAUGGGUAACAUGAGGAUCACCC	85.1 nM	133 nM	–	–	–
UCGUGUAUAUCGGAUACCAGUGAGAACGAUACAUGAGGAUCACCCAUGUGAGUUGAUGUACACCCUUGGCAGCUGUAUAUAUCUA	–	–	25 nM	16.3 nM	–
UACAUGAGGAUCACCCAUGUAAGGUGAGAUACCAGUGAUAUGCUACACCCUUGGCAGCUCACGGCUGACUAUCAGCACACAUGUA	–	–	27 nM	16.3 nM	–
AAUGGCGUUGGUGAGGCGGUUAAUGGCGAUACCAGCGUGGAAACACGCCCUUGGCAGCGCCAAAACAUGAGGAUCACCCAUGUUA	14.7 nM	139 nM	–	–	–
UAAAACAUGAGGAUCACCCAUGUAAUUGAUACCAGAGUGAUGAUCCUCCCUUGGCAGCAAAACGCUGAUUGGAAACAAUCAGCGA	–	–	113 nM	251 nM	–
AUUCCAUAGGUGCAGUUGUUAAAUGGCGAUACCAGCGUGGAAACACGCCCUUGGCAGCGCCAAAACAUGAGGAUCACCCAUGUUA	95.8 nM	186 nM	–	–	–
GGCACUCUGUAAGAUACCAGACGUCGGUGCUUACAUGAGGAUCACCCAUGUUGCUUUUUAGUCCCUUGGCAGCUUCGGAUAACCA	–	–	121 nM	147 nM	–
UGAUCCUAGACUGAUACCAGUCAUGAGUACAUGAGGAUCACCCAUGUCCAGGGACUCAAUGACCCUUGGCAGCAGAACCUAGUUC	–	–	193 nM	147 nM	–
GUCAGUUCUCAUGAUACCAGACCUGCCUCGGACAUGAGGAUCACCCAUGUACCCAAGCGAGUCCCUUGGCAGCAUGUGGCUUAAA	–	–	19.2 nM	10.8 nM	–
GCUGUAAGUGCAGAUACCAGCAGGUGAUAUUUCUAAUGACAUGAGGAUCACCCAUGUAACUGCCCUUGGCAGCUGCACUUACAGC	–	–	57.6 nM	12.9 nM	–
GGUGGCGUGACGGAUACCAGCCACCACCGAUAGACCACAUGAGGAUCACCCAUGUUGGGUGGCCCUUGGCAGCUGUCGUGCGGCG	–	–	230 nM	56.7 nM	–
AUACCGAGUGAGUCGUGUUUCUUUUCAGAUACCAGACUUUUCGUUGUCCCUUGGCAGCUGUUUUACAUGAGGAUCACCCAUGUUG	18.2 nM	25.5 nM	–	–	–
GGGCCCGGGCGCGAGCCCGGGCCCAUUGAUACCAGUGAAUGUGUACGCCCUUGGCAGCGAAUCCUAACAUGAGGAUCACCCAUGU	–	–	43.3 nM	53.8 nM	–
UGAUCCUACAGAGAUACCAGUGCCGCUAGAUAACUAUGCACAUGAGGAUCACCCAUGUAACACCCUUGGCAGCUCAACUAAAGGG	–	–	92.2 nM	115 nM	–
AUCGCACCUGGUGAUACCAGCGUUUGCUCGCGACAUGAGGAUCACCCAUGUGGCCAGUGAUGCCCUUGGCAGCAUGGGCGGUGCA	–	–	282 nM	90.2 nM	–
GGCCGGUGCGCUUUGAAGCGACGGCGUGAUACCAGAUGUAAGAGCGUCCCUUGGCAGCACGUUUACAUGAGGAUCACCCAUGUCU	–	–	196 nM	131 nM	–
AUAACAUGAGGAUCACCCAUGUAGAGUGAUACCAGACUACGUAAUGUCCCUUGGCAGCACAAGUAAAGUUACGAAUAUUGAUAGA	–	–	192 nM	51.5 nM	–
GAACAUGAGGAUCACCCAUGUUAAACAGAUACCAGUGAUAUAAUACACCCUUGGCAGCUGAAGCUGAAUAAUAAUUCCCUCAAGC	–	–	12 nM	14.3 nM	–
CUCGGGUUAUCAGAUACCAGACUAAAAUUUACAUGAGGAUCACCCAUGUAAUGGGUGAUAGUCCCUUGGCAGCUGUUAUGUUUAA	62.3 nM	119 nM	–	–	–
AGAAUAACACAUGAGGAUCACCCAUGUGAUACCAGCUAGGAAACUAGCCCUUGGCAGCACAUAAUCCUCAUGAGCUGCCAUAAUA	12.8 nM	21.4 nM	–	–	–
ACAUGAGGAUCACCCAUGUGCCGUCUUGAUACCAGACCCGAAGUAGUCCCUUGGCAGCAACUACGUGACGGUCGCCCAUGUGUAG	14.2 nM	24 nM	–	–	–
AGACAUGAGGAUCACCCAUGUAGUACGGAUACCAGAUCCAGAUGCAUCCCUUGGCAGCUGUGGUACAGCGUUACAUCGCUCGUAG	20 nM	20.6 nM	–	–	–
UGUAACAUGAGGAUCACCCAUGUGAGUGAUACCAGACUAGUGUUGGUCCCUUGGCAGCACGCUGGGCGAGUGUGUAGUCUAUGCG	–	–	92.8 nM	120 nM	–
